Activity calls are given as the source filed them. The rule behind the calls is not given here.
Tests used:
[1] = target: T1, Heat shock factor protein 1 (Homo sapiens) (UniProt Q00613); experiment: Activation of Hsf1 in human MSC-NEU cells assessed as induction of HSP70 accumulation at 1 uM incubated for 24 hrs by Western blotting analysis relative to control; format: cell-based; settings: MSC-NEU cell, filed as activator
T1 sequence (whole entry): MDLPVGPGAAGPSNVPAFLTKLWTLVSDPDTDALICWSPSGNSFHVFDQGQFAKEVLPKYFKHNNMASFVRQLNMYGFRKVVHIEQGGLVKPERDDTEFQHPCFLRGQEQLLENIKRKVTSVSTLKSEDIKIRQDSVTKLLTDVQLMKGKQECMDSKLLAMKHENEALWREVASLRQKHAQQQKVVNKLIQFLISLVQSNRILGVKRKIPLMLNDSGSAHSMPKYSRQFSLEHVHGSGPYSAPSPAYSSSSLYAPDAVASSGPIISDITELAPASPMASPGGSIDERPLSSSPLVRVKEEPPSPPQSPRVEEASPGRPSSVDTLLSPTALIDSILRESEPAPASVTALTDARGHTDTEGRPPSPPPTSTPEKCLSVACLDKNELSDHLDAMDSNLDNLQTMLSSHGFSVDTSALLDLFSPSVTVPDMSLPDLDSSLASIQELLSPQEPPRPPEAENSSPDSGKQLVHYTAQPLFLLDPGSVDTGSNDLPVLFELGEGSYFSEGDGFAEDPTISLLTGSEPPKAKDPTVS
Method in brief: (§1)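 MSC-NEU cells: human dental-pulp mesenchymal stem cells (MSC-DP) grown in DMEM/F12 with 10% FBS, 100 units/mL penicillin and 0.1 mg/mL streptomycin at 37 °C, 5% CO2. They were then reprogrammed to a neuronal phenotype over 5 days in Neurobasal medium with B27 supplement, 3% FBS and the same antibiotics.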

[2] = target: T1, Heat shock factor protein 1 (Homo sapiens); experiment: Activation of Hsf1 in human MSC-NEU cells assessed as induction of HSP90 accumulation at 1 uM incubated for 24 hrs by Western blotting analysis relative to control; format: cell-based; settings: MSC-NEU cell; for fold change (FC): filed as activator; method in brief: as §1
[3] = target: T1, Heat shock factor protein 1 (Homo sapiens); experiment: Activation of Hsf1 in human MSC-NEU cells assessed as increase in HSP70 substrate-binding chaperone activity at 1 uM incubated for 24 hrs by protein-protein interaction assay relative to control; format: cell-based; settings: MSC-NEU cell, filed as activator; method in brief: as §1
[4] = Cytotoxicity against human MSC-NEU cells assessed as reduction in cell viability measured after 48 hrs by MTT assay; format: cell-based; settings: read-out: LC50
Method in brief: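 Human dental pulp mesenchymal stem cells (MSC-DP) were grown in DMEM/F12 with 10% FBS, penicillin and streptomycin at 37 °C and 5% CO2. They were then reprogrammed to a neuronal phenotype (MSC-NEU) over 5 days in Neurobasal medium with B27 supplement, 3% FBS and antibiotics.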

[5] = Neuroprotective activity against amyloid beta (1 to 42)-stimulated human MSC-NEU cells assessed as increase in cell index incubated for 48 hrs by xCELLigence RTCA analysis; format: functional; method in brief: as §1
[6] = Inhibition of amyloid beta (1 to 42)-induced cellular senescence in human MSC-NEU cells assessed as reduction in beta-galactosidase activity at 1 uM measured after 48 hrs by X-Gal staining based analysis relative to control; format: functional, MSC-NEU cell; method in brief: as §1
[7] = Inhibition of amyloid beta(1 to 42)-induced apoptosis in human MSC-NEU cells assessed as reduction in caspase-3 activity at 1 uM measured after 24 hrs by fluorescence based analysis relative to control; format: functional, MSC-NEU cell; method in brief: as §1
[8] = Inhibition of amyloid beta(1 to 42)-induced apoptosis in human MSC-NEU cells at 1 uM measured after 24 hrs by AnnexinV-Alexafluor647/propidium iodide staining based flow cytomtery relative to control; format: functional, MSC-NEU cell; method in brief: as §1
[9] = target: T1, Heat shock factor protein 1 (Homo sapiens); experiment: Activation of Hsf1 in human HEK293 cells transfected with Hsp70.1pr-luc plasmid at 1 uM incubated for 24 hrs by luciferase reporter gene based luminescence assay; format: cell-based; settings: filed as activator

| SMILES | fold change (FC) [1] | fold change (FC) [2] | fold change (FC) [3] | CC50 at 48 h [4] [µM] | Activity [5] [%] | fold change (FC) [6] | fold change (FC) [7] | fold change (FC) [8] | Activity [9] | Activity [2] |
| --- | --- | --- | --- | --- | --- | --- | --- | --- | --- | --- |
| O=c1[nH]c2ccccc2nc1-c1ccc(-c2ccccc2)[nH]1 | 1.6 | 1.85 | 1.3 | 494 | 10 | 1.12 | 2.12 | 4.2 | Active | – |
| Brc1ccc2[nH]cc(-c3ncnc4ccccc34)c2c1 | 1.9 | – | 1.3 | 279 | 10 | 1.04 | 2.51 | 4.2 | Active | inactive |
| Clc1nccc(-c2c[nH]c3ccc(Br)cc23)n1 | 2.7 | 1.6 | 1.3 | 316 | 10 | 1.17 | 2.04 | 4.2 | Active | – |
| C[n+]1c2ccccc2c(-c2c[nH]c3ccc(O)cc23)c2ccccc21.[I-] | 2.2 | 2.1 | 1.3 | > 1000 | 10 | 1.22 | 2.24 | 4.2 | Active | – |
